Experimental data taken from ChEMBL document CHEMBL1124618, “Synthesis of the 2-chloro analogues of 3'-deoxyadenosine, 2',3'-dideoxyadenosine, and 2',3'-didehydro-2',3'-dideoxyadenosine as potential antiviral agents” (1989).

Columns and labels:
Homo sapiens [1] = organism: Homo sapiens; test: Compound was tested for its relative effect on p24 viral core protein production by HIV -infected human T4+ lymphocytes (C8166) at 20 uM; assay type: functional
Homo sapiens [2] = organism: Homo sapiens; test: Compound was tested for its effect on the growth of human T4+ lymphocytes (C8166) in culture at 100 uM; assay type: functional
Homo sapiens [3] = organism: Homo sapiens; test: Compound was tested for its effect on the growth of human T4+ lymphocytes (C8166) in culture at 1000 uM; assay type: functional
Homo sapiens [4] = organism: Homo sapiens; test: Compound was tested for its effect on Reverse Transcriptase (RT) production by HIV-Infected Human T4+ Lymphocytes (C8166) at 100 uM; assay type: functional
Homo sapiens [5] = organism: Homo sapiens; test: Compound was tested for its effect on the growth of human T4+ lymphocytes (C8166) in culture at 10 uM; assay type: functional
Homo sapiens [6] = organism: Homo sapiens; test: Compound was tested for its relative effect on p24 viral core protein production by HIV -infected human T4+ lymphocytes (C8166) at 200 uM; assay type: functional
Homo sapiens [7] = organism: Homo sapiens; test: Compound was tested for its effect on Reverse Transcriptase (RT) production by HIV-Infected Human T4+ Lymphocytes (C8166) at 200 uM; assay type: functional
Homo sapiens [8] = organism: Homo sapiens; test: Compound was tested for its effect on Reverse Transcriptase (RT) production by HIV-Infected Human T4+ Lymphocytes (C8166) at 2 uM; assay type: functional
Homo sapiens [9] = organism: Homo sapiens; test: Compound was tested for its effect on Reverse Transcriptase (RT) production by HIV-Infected Human T4+ Lymphocytes (C8166) at 20 uM; assay type: functional
Homo sapiens [10] = organism: Homo sapiens; test: Compound was tested for its effect on the growth of human T4+ lymphocytes (C8166) in culture at 500 uM; assay type: functional
Homo sapiens [11] = organism: Homo sapiens; test: Compound was tested for its relative effect on p24 viral core protein production by HIV -infected human T4+ lymphocytes (C8166) at 100 uM; assay type: functional
Homo sapiens [12] = organism: Homo sapiens; test: Compound was tested for its effect on the growth of human T lymphocytes (SupT1) in culture at 500 uM; assay type: functional
Procedure, shortened: (§1)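 Uninfected lymphocyte lines (Raji B cells or SupT1 T cells) kept in growth medium and given drug dilutions. After 48 h, cells stained with trypan blue and counted. Viable cells (dye exclusion) expressed as percentage of untreated controls. Values from a typical experiment.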

Homo sapiens [13] = organism: Homo sapiens; test: Compound was tested for its effect on the growth of human T lymphocytes (SupT1) in culture at 1 uM; assay type: functional; procedure, shortened: as §1
Homo sapiens [14] = organism: Homo sapiens; test: Compound was tested for its effect on the growth of human T lymphocytes (SupT1) in culture at 100 uM; assay type: functional; procedure, shortened: as §1
Homo sapiens [15] = organism: Homo sapiens; test: Compound was tested for its effect on the growth of human B lymphocytes (Raji) in culture at 10 uM; assay type: functional; procedure, shortened: as §1
Homo sapiens [16] = organism: Homo sapiens; test: Compound was tested for its effect on the growth of human T lymphocytes (SupT1) in culture at 1000 uM; assay type: functional; procedure, shortened: as §1
SC-1 (Mus musculus) [17] = test: Compound was tested for its effect on the growth of mouse fibroblasts (SC-1) in culture at 100 uM
Homo sapiens [18] = organism: Homo sapiens; test: Compound was tested for its effect on the growth of human B lymphocytes (Raji) in culture at 1000 uM; assay type: functional; procedure, shortened: as §1
Homo sapiens [19] = organism: Homo sapiens; test: Compound was tested for its effect on the growth of human B lymphocytes (Raji) in culture at 500 uM; assay type: functional; procedure, shortened: as §1
SC-1 (Mus musculus) [20] = test: Compound was tested for its effect on the growth of mouse fibroblasts (SC-1) in culture at 10 uM
Homo sapiens [21] = organism: Homo sapiens; test: Compound was tested for its effect on the growth of human B lymphocytes (Raji) in culture at 100 uM; assay type: functional; procedure, shortened: as §1
SC-1 (Mus musculus) [22] = test: Compound was tested for its effect on the growth of mouse fibroblasts (SC-1) in culture at 1 uM
Homo sapiens [23] = organism: Homo sapiens; test: Compound was tested for its effect on the growth of human B lymphocytes (Raji) in culture at 1 uM; assay type: functional; procedure, shortened: as §1
Homo sapiens [24] = organism: Homo sapiens; test: Compound was tested for its effect on the growth of human T lymphocytes (SupT1) in culture at 10 uM; assay type: functional; procedure, shortened: as §1
Homo sapiens [25] = organism: Homo sapiens; test: Compound was tested for its effect on reverse transcriptase of HIV-infected human T4+ lymphocytes (C8166) at 2 uM; assay type: functional
Procedure, shortened: (§2)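 C8166 T4+ cells (~2 × 10⁵ per well) exposed to drug dilutions, then infected with 2500 RT units of cell-free HIV HXBc2 strain; FBS heat-inactivated (55 °C, 60 min) or not. Drug-containing medium replaced every 3 days. On day 6, RT activity measured in cell supernatants and compared with untreated controls.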

Homo sapiens [26] = organism: Homo sapiens; test: Compound was tested for its effect on reverse transcriptase of HIV-infected human T4+ lymphocytes (C8166) at 20 uM; assay type: functional; procedure, shortened: as §2

Structure (SMILES) | p24 (Homo sapiens [1]) | Control (Homo sapiens [2]) | Control (Homo sapiens [3]) | Control (Homo sapiens [4]) | Control (Homo sapiens [5]) | p24 (Homo sapiens [6]) | Control (Homo sapiens [7]) | Control (Homo sapiens [8]) | Control (Homo sapiens [9]) | Control (Homo sapiens [10]) | p24 (Homo sapiens [11]) | also measured
Nc1nc(Cl)nc2c1ncn2C1CCC(CO)O1 (configuration not stated) | 16 ng/mL | 77% | 0% | 3% | 94% | 0.2 ng/mL | <1% | 100% | 57% | 37% | 2.2 ng/mL | –
Nc1ncnc2c1ncn2[C@H]1CC[C@@H](CO)O1 | 28 ng/mL | 116% | 91% | <1% | 116% | 0.2 ng/mL | <1% | 25% | 25% | 90% | 1.8 ng/mL | –
Nc1nc(Cl)nc2c1ncn2C1OC(CO)CC1O (configuration not stated) | – | – | – | – | – | – | – | – | – | – | – | Control (Homo sapiens [12]): 13%; Control (Homo sapiens [13]): 100%; Control (Homo sapiens [14]): 73%; Control (Homo sapiens [15]): 69%; Control (Homo sapiens [16]): 8%; Control (SC-1 (Mus musculus) [17]): 2%; Control (Homo sapiens [18]): 3%; Control (Homo sapiens [19]): 8%; Control (SC-1 (Mus musculus) [20]): 53%; Control (Homo sapiens [21]): 43%; Control (SC-1 (Mus musculus) [22]): 82%; Control (Homo sapiens [23]): 98%; Control (Homo sapiens [24]): 81%
Nc1nc(Cl)nc2c1ncn2C1C=CC(CO)O1 (configuration not stated) | – | – | – | – | – | – | – | – | – | – | – | Control (Homo sapiens [25]): 53%; Control (Homo sapiens [26]): 25%
